In ChEMBL document CHEMBL3779892, “Increasing the binding affinity of VEGFR-2 inhibitors by extending their hydrophobic interaction with the active site: Design, synthesis and biological evaluation of 1-substituted-4-(4-methoxybenzyl)phthalazine derivatives” (Eur J Med Chem, 2016):

Experiments:
Type in all cases: functional
NCI-H23 = assay: Growth inhibition of human NCI-H23 cells at 10 uM after 48 hrs by sulforhodamine B assay; conditions: NCI-H23, 48 h, read-out: GI
Outline: (§1)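 Run at NCI on the 60-line panel. Cells grown in RPMI 1640 with 5% FBS and 2 mM L-glutamine, plated at 5000–40,000 cells/well by doubling time, and held 24 h at 37 °C before dosing. Drug (DMSO stock) given at a single final 10 µM in triplicate wells for 48 h. Adherent cells fixed with cold TCA (10% final), suspension cells with 16% TCA. SRB stain read at 515 nm. Percent growth from Tz, C and Ti.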

NCI-H322M = assay: Growth inhibition of human NCI-H322M cells at 10 uM after 48 hrs by sulforhodamine B assay; conditions: read-out: GI; outline: as §1
[1] = Growth inhibition of human SKOV3 cells at 10 uM after 48 hrs by sulforhodamine B assay; conditions: SK-OV-3, 48 h, read-out: GI; outline: as §1
K562 = assay: Growth inhibition of human K562 cells at 10 uM after 48 hrs by sulforhodamine B assay; conditions: K562, 48 h, read-out: GI; outline: as §1
SK-MEL-5 = assay: Growth inhibition of human SK-MEL-5 cells at 10 uM after 48 hrs by sulforhodamine B assay; conditions: SK-MEL-5, 48 h, read-out: GI; outline: as §1
A498 = assay: Growth inhibition of human A498 cells at 10 uM after 48 hrs by sulforhodamine B assay; conditions: A498, 48 h, read-out: GI; outline: as §1
[2] = Growth inhibition of human SNB19 cells at 10 uM after 48 hrs by sulforhodamine B assay; conditions: SNB-19, 48 h, read-out: GI; outline: as §1
[3] = Growth inhibition of human SNB75 cells at 10 uM after 48 hrs by sulforhodamine B assay; conditions: SNB-75, 48 h, read-out: GI; outline: as §1
[4] = Growth inhibition of human OVCAR8 cells at 10 uM after 48 hrs by sulforhodamine B assay; conditions: OVCAR-8, 48 h, read-out: GI; outline: as §1
[5] = Growth inhibition of human SF268 cells at 10 uM after 48 hrs by sulforhodamine B assay; conditions: SF-268, 48 h, read-out: GI; outline: as §1
[6] = Growth inhibition of human SF539 cells at 10 uM after 48 hrs by sulforhodamine B assay; conditions: SF-539, 48 h, read-out: GI; outline: as §1
[7] = Growth inhibition of human HOP92 cells at 10 uM after 48 hrs by sulforhodamine B assay; conditions: HOP-92, 48 h, read-out: GI; outline: as §1
[8] = Growth inhibition of human IGROV1 cells at 10 uM after 48 hrs by sulforhodamine B assay; conditions: IGROV-1, 48 h, read-out: GI; outline: as §1
MCF7 = assay: Growth inhibition of human MCF7 cells at 10 uM after 48 hrs by sulforhodamine B assay; conditions: MCF7, 48 h, read-out: GI; outline: as §1
SN12C = assay: Growth inhibition of human SN12C cells at 10 uM after 48 hrs by sulforhodamine B assay; conditions: read-out: GI; outline: as §1
[9] = Growth inhibition of human RXF393 cells at 10 uM after 48 hrs by sulforhodamine B assay; conditions: RXF 393, 48 h, read-out: GI; outline: as §1
[10] = Growth inhibition of human HCC2998 cells at 10 uM after 48 hrs by sulforhodamine B assay; conditions: HCC 2998, 48 h, read-out: GI; outline: as §1
[11] = Growth inhibition of human OVCAR5 cells at 10 uM after 48 hrs by sulforhodamine B assay; conditions: OVCAR-5, 48 h, read-out: GI; outline: as §1
HT-29 = assay: Growth inhibition of human HT-29 cells at 10 uM after 48 hrs by sulforhodamine B assay; conditions: HT-29, 48 h, read-out: GI; outline: as §1
[12] = Growth inhibition of human DU145 cells at 10 uM after 48 hrs by sulforhodamine B assay; conditions: DU-145, 48 h, read-out: GI; outline: as §1
[13] = Growth inhibition of human Caki1 cells at 10 uM after 48 hrs by sulforhodamine B assay; conditions: CAKI-1, 48 h, read-out: GI; outline: as §1
U-251 = assay: Growth inhibition of human U251 cells at 10 uM after 48 hrs by sulforhodamine B assay; conditions: U-251, 48 h, read-out: GI
Outline: (§2)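 NCI-60 panel, adherent cells grown in RPMI 1640 with 5% FBS and 2 mM L-glutamine, plated at 5000–40,000 cells/well and preincubated 24 h at 37 °C, 5% CO2. 10 µM final compound from DMSO stock, triplicate wells, 48 h. Fixed with cold TCA (10% final, 60 min, 4 °C) and stained with 0.4% SRB. Absorbance read at 515 nm; growth calculated against time-zero and control wells.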

[14] = Growth inhibition of human COLO205 cells at 10 uM after 48 hrs by sulforhodamine B assay; conditions: COLO 205, 48 h, read-out: GI; outline: as §1
SK-MEL-28 = assay: Growth inhibition of human SK-MEL-28 cells at 10 uM after 48 hrs by sulforhodamine B assay; conditions: SK-MEL-28, 48 h, read-out: GI; outline: as §1
[15] = Growth inhibition of human UACC257 cells at 10 uM after 48 hrs by sulforhodamine B assay; conditions: UACC-257, 48 h, read-out: GI; outline: as §2
[16] = Growth inhibition of human OVCAR4 cells at 10 uM after 48 hrs by sulforhodamine B assay; conditions: OVCAR-4, 48 h, read-out: GI; outline: as §1
T47D = assay: Growth inhibition of human T47D cells at 10 uM after 48 hrs by sulforhodamine B assay; conditions: read-out: GI; outline: as §2
[17] = Growth inhibition of human HCT116 cells at 10 uM after 48 hrs by sulforhodamine B assay; conditions: HCT-116, 48 h, read-out: GI; outline: as §1
MDA-MB-231 = assay: Growth inhibition of human MDA-MB-231 cells at 10 uM after 48 hrs by sulforhodamine B assay; conditions: MDA-MB-231, 48 h, read-out: GI; outline: as §1
[18] = Growth inhibition of human RPMI8226 cells at 10 uM after 48 hrs by sulforhodamine B assay; conditions: RPMI-8226, 48 h, read-out: GI; outline: as §1
SR = assay: Growth inhibition of human SR cells at 10 uM after 48 hrs by sulforhodamine B assay; conditions: read-out: GI
Outline: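 NCI-60 screen. Cells were grown in RPMI 1640 with 5% FBS and 2 mM L-glutamine, plated at 5000–40,000 cells/well and held 24 h at 37 °C, 5% CO2. Single 10 µM final dose from DMSO stock, triplicate wells, 48 h. Settled cells were fixed with 80% TCA (16% final) and stained with 0.4% SRB. Dye was solubilized in 10 mM Tris and read at 515 nm. Growth was calculated against time-zero and untreated wells.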

[19] = Growth inhibition of human SF295 cells at 10 uM after 48 hrs by sulforhodamine B assay; conditions: SF-295, 48 h, read-out: GI; outline: as §1
[20] = Growth inhibition of human NCI-ADR-RES cells at 10 uM after 48 hrs by sulforhodamine B assay; conditions: read-out: GI; outline: as §1
MDA-MB-435 = assay: Growth inhibition of human MDA-MB-435 cells at 10 uM after 48 hrs by sulforhodamine B assay; conditions: MDA-MB-435, 48 h, read-out: GI; outline: as §1

| SMILES | inhibition of growth at 10 µM (NCI-H23) [%] | inhibition of growth at 10 µM (NCI-H322M) [%] | inhibition of growth at 10 µM [1] [%] | inhibition of growth at 10 µM (K562) [%] | inhibition of growth at 10 µM (SK-MEL-5) [%] | inhibition of growth at 10 µM (A498) [%] | inhibition of growth at 10 µM [2] [%] | inhibition of growth at 10 µM [3] [%] | inhibition of growth at 10 µM [4] [%] | inhibition of growth at 10 µM [5] [%] | inhibition of growth at 10 µM [6] [%] | inhibition of growth at 10 µM [7] [%] | inhibition of growth at 10 µM [8] [%] | inhibition of growth at 10 µM (MCF7) [%] | inhibition of growth at 10 µM (SN12C) [%] | inhibition of growth at 10 µM [9] [%] | inhibition of growth at 10 µM [10] [%] | inhibition of growth at 10 µM [11] [%] | inhibition of growth at 10 µM (HT-29) [%] | inhibition of growth at 10 µM [12] [%] | further results |
| --- | --- | --- | --- | --- | --- | --- | --- | --- | --- | --- | --- | --- | --- | --- | --- | --- | --- | --- | --- | --- | --- |
| COc1ccc(Cc2nnc(Nc3ccc(NC(=O)Nc4cccc(OC)c4)cc3)c3ccccc23)cc1 | < 30 | < 30 | < 30 | < 30 | < 30 | < 30 | < 30 | < 30 | < 30 | < 30 | 35 | < 30 | < 30 | < 30 | < 30 | 50 | < 30 | < 30 | < 30 | < 30 | inhibition of growth at 10 µM [13]: < 30%; inhibition of growth at 10 µM (U-251): 32%; inhibition of growth at 10 µM [14]: < 30%; inhibition of growth at 10 µM (SK-MEL-28): < 30%; inhibition of growth at 10 µM [15]: < 30%; inhibition of growth at 10 µM [16]: < 30%; inhibition of growth at 10 µM (T47D): < 30%; inhibition of growth at 10 µM [17]: < 30%; inhibition of growth at 10 µM (MDA-MB-231): < 30%; inhibition of growth at 10 µM [18]: 43%; inhibition of growth at 10 µM (SR): < 30%; inhibition of growth at 10 µM [19]: < 30%; inhibition of growth at 10 µM [20]: < 30%; inhibition of growth at 10 µM (MDA-MB-435): < 30% |
| COc1ccc(Cc2nnc(Nc3ccc(NC(=O)Nc4cccc(C(F)(F)F)c4)cc3)c3ccccc23)cc1 | < 30 | < 30 | < 30 | < 30 | < 30 | < 30 | 30 | 31 | < 30 | < 30 | < 30 | < 30 | < 30 | < 30 | < 30 | 50 | < 30 | < 30 | < 30 | < 30 | inhibition of growth at 10 µM [13]: < 30%; inhibition of growth at 10 µM (U-251): 30%; inhibition of growth at 10 µM [14]: < 30%; inhibition of growth at 10 µM (SK-MEL-28): < 30%; inhibition of growth at 10 µM [15]: < 30%; inhibition of growth at 10 µM [16]: < 30%; inhibition of growth at 10 µM (T47D): < 30%; inhibition of growth at 10 µM [17]: 42%; inhibition of growth at 10 µM (MDA-MB-231): < 30%; inhibition of growth at 10 µM [18]: 42%; inhibition of growth at 10 µM (SR): 34%; inhibition of growth at 10 µM [19]: < 30%; inhibition of growth at 10 µM [20]: < 30%; inhibition of growth at 10 µM (MDA-MB-435): < 30% |
